From paper PMC10234138 (Journal of Enzyme Inhibition and Medicinal Chemistry, 2023)
Several values for one entry are separate records, joined by “and”; a condition that tells them apart may be missing. Equal values may be shown once.

Legend:
[1] = test system: A-549 (epithelial cancer cell line); test: Antiproliferative assay, A-549; assay type: cell-based; details: Homo sapiens, A549, read-out: Antiproliferative activity IC50 ± SEM, A-549
Cell viability assay = assay type: cell-based; details: human, MCF-10A mammary gland epithelial cells
Caspase-3 = Caspase-3 assay in Panc-1; assay type: cell-based, human; details: Panc-1 cells; for Caspase-3 Fold change: vs control untreated cells
Bcl-2 = Bcl-2 assay in Panc-1; assay type: cell-based, human; details: Panc-1 cells; for Bcl-2 Fold reduction: vs control untreated cells
EGFR^T790M = EGFR^T790M (Homo sapiens, UniProt P00533, T790M); test: biochemical
[2] = test system: four cancer cell lines (A-549, MCF-7, Panc-1, HT-29); test: Antiproliferative assay, average over four cancer cell lines; assay type: cell-based, human; details: for GI50: Homo sapiens, read-out: Antiproliferative activity, Average (GI50)
[3] = test system: HT-29 (colon cancer cell line); test: Antiproliferative assay, HT-29; assay type: cell-based; details: Homo sapiens, HT-29, read-out: Antiproliferative activity IC50 ± SEM, HT-29
Caspase-8 = Caspase-8 assay in Panc-1; assay type: cell-based, human; details: Panc-1 cells; for Caspase-8 Fold change: vs control untreated cells
[4] = test system: MCF-7 (breast cancer cell line); test: Antiproliferative assay, MCF-7; assay type: cell-based; details: Homo sapiens, MCF7, read-out: Antiproliferative activity IC50 ± SEM, MCF-7
Bax = Bax assay in Panc-1; assay type: cell-based, human; details: Panc-1 cells; for Bax Fold change: vs control untreated cells
Method in brief: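 Bax protein in treated Panc-1 cells, read as concentration in pg/mL. Fold induction is relative to untreated Panc-1 control cells. Staurosporine serves as reference compound.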

EGFR^WT = EGFR^WT (Homo sapiens, UniProt P00533); test: EGFR inhibitory assay; assay type: biochemical
[5] = test system: Panc-1 (pancreas cancer cell line); test: Antiproliferative assay, Panc-1; assay type: cell-based; details: Homo sapiens, PANC-1, read-out: Antiproliferative activity IC50 ± SEM, Panc-1
[6] = antiproliferative, four cancer cell lines

Sequence of EGFR^WT (P00533 669-1210): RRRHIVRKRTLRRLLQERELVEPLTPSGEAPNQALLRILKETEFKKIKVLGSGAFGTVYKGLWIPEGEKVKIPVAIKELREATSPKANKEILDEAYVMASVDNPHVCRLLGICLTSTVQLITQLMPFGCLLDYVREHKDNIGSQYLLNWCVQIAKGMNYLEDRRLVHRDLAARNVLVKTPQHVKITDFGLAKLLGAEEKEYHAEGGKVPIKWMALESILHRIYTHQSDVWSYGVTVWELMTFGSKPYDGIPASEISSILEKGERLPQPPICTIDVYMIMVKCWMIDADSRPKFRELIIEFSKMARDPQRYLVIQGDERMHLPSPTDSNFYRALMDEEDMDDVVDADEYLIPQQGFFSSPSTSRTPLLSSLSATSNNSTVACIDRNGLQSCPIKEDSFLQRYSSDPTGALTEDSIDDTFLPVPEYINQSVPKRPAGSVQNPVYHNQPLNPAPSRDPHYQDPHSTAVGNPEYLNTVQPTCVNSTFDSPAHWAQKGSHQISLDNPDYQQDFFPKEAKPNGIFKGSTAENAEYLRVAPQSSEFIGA
Sequence of EGFR^T790M (P00533 25-1210 T790M): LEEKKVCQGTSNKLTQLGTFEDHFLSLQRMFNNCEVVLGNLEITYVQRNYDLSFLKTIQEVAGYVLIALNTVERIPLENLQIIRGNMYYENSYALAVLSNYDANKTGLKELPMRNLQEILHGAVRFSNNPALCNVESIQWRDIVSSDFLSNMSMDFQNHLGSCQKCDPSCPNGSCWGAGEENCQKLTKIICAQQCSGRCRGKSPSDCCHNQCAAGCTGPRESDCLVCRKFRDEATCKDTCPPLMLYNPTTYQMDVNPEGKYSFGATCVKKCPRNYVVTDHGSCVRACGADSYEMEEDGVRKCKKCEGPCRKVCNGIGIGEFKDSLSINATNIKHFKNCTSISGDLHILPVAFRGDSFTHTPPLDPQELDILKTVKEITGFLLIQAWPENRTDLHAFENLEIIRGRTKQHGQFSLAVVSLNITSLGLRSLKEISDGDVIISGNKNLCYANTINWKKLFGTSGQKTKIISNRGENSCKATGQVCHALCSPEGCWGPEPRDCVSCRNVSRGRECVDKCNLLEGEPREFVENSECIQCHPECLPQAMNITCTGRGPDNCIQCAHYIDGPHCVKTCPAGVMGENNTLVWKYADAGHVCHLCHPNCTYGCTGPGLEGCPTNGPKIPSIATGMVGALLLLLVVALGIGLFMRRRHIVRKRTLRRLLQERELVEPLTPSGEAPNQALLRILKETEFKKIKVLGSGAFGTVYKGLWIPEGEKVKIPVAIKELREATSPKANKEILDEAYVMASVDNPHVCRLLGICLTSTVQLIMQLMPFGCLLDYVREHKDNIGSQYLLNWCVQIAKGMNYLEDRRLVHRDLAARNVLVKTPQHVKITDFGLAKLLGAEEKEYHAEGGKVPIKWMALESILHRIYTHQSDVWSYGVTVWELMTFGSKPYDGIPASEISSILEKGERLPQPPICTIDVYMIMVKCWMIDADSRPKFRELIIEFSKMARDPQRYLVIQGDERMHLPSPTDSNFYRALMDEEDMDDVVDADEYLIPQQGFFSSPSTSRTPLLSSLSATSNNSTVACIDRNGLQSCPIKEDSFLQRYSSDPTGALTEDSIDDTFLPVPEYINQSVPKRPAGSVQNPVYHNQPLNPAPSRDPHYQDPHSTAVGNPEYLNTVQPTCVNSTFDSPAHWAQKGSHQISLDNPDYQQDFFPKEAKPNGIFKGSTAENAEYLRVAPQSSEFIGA

| Structure (SMILES) | IC50 [1] | viability at 96 h, 50 µM (Cell viability assay) | Caspase-3 Conc (Caspase-3) | Bcl-2 Conc (Bcl-2) | Bcl-2 Fold reduction (Bcl-2) | IC50 (EGFR^T790M) | GI50 [2] | IC50 [3] | Caspase-8 Conc (Caspase-8) | Caspase-8 Fold change (Caspase-8) | IC50 [4] | Bax Conc (Bax) | Bax Fold change (Bax) | IC50 (EGFR^WT) | IC50 [5] | fold less potent than compound 5f (GI50) [2, 6] | fold more potent than compound 5b (GI50) [2, 6] | Caspase-3 Fold change (Caspase-3) | Caspase-3 Fold change (Caspase-3; listed as 5 g) | Bax Conc (Bax; listed as 5 g) |
| --- | --- | --- | --- | --- | --- | --- | --- | --- | --- | --- | --- | --- | --- | --- | --- | --- | --- | --- | --- | --- |
| CO/C=C/c1c(C(=O)NCCc2ccc(N3CCCC3C)cc2)[nH]c2ccc(Cl)cc12 (stereo not drawn) [Compound 5f, (E)-5-chloro-3-(2-methoxyvinyl)-N-(4-(2-methylpyrrolidin-1-yl)phenethyl)-1H-indole-2-carboxamide] | 0.028 ± 0.003 µM | 87% | 560.2 ± 5.0 pg/mL | 0.80 ng/mL | 6 | 0.0095 ± 0.002 µM | 0.029 µM | 0.03 ± 0.003 µM | 2.10 ng/mL | 25 | 0.03 ± 0.003 µM | 305 pg/mL and 305.50 pg/mL | 37 | 0.068 ± 0.004 µM | 0.027 ± 0.003 µM | – | – | – | – | – |
| CO/C=C/c1c(C(=O)NCCc2ccccc2)[nH]c2ccc(Cl)cc12 [Compound 5a, (E)-5-Chloro-3–(2-methoxyvinyl)-N-phenethyl-1H-indole-2-carboxamide] | 0.075 ± 0.008 µM | 91% | – | – | – | – | 0.076 µM | 0.075 ± 0.008 µM | – | – | 0.079 ± 0.008 µM | – | – | – | 0.073 ± 0.007 µM | 2.5 fold | – | – | – | – |
| CO/C=C/c1c(C(=O)NCCc2ccc(N(C)C)cc2)[nH]c2ccc(Cl)cc12 [Compound 5d, (E)-5-chloro-N-(4-(dimethylamino)phenethyl)-3-(2-methoxyvinyl)-1H-indole-2-carboxamide] | 0.034 ± 0.004 µM | 89% | – | – | – | – | 0.036 µM | 0.038 ± 0.004 µM | – | – | 0.038 ± 0.003 µM | – | – | 0.085 ± 0.005 µM | 0.035 ± 0.003 µM | – | – | – | – | – |
| CO/C=C/c1c(C(=O)N2CCN(c3ccccc3)CC2)[nH]c2ccc(Cl)cc12 [Compound 6d, (E)-(5-chloro-3–(2-methoxyvinyl)-1H-indol-2-yl)(4-phenylpiperazin-1-yl) methanone] | 0.085 ± 0.008 µM | 89% | – | – | – | – | 0.085 µM | 0.085 ± 0.008 µM | – | – | 0.087 ± 0.008 µM | – | – | – | 0.081 ± 0.008 µM | – | – | – | – | – |
| CO/C=C/c1c(C(=O)NCCc2cccc(N3CCCCC3)c2)[nH]c2ccc(Cl)cc12 [Compound 5c, (E)-5-chloro-3–(2-methoxyvinyl)-N-(3-(piperidin-1-yl)phenethyl)-1H-indole-2-carboxamide] | 0.045 ± 0.005 µM | 87% | – | – | – | – | 0.047 µM | 0.047 ± 0.005 µM | – | – | 0.049 ± 0.005 µM | – | – | 0.102 ± 0.007 µM | 0.045 ± 0.005 µM | – | 1.6 fold | – | – | – |
| CO/C=C/c1c(C(=O)NCCc2ccc(N3CCCCC3)cc2)[nH]c2ccc(Cl)cc12 [Compound 5b, (E)-5-chloro-3–(2-methoxyvinyl)-N-(4-(piperidin-1-yl)phenethyl)-1H-indole-2-carboxamide] | 0.076 ± 0.007 µM | 89% | – | – | – | – | 0.077 µM | 0.078 ± 0.007 µM | – | – | 0.079 ± 0.007 µM | – | – | – | 0.075 ± 0.007 µM | – | – | – | – | – |
| CO/C=C/c1c(C(=O)NC(CO)Cc2ccccc2)[nH]c2ccc(Cl)cc12 (stereo not drawn) [Compound 6a, (E)-5-chloro-N-(1-hydroxy-3-phenylpropan-2-yl)-3-(2-methoxyvinyl)-1H-indole-2-carboxamide] | 0.089 ± 0.009 µM | 86% | – | – | – | – | 0.089 µM | 0.089 ± 0.009 µM | – | – | 0.092 ± 0.009 µM | – | – | – | 0.085 ± 0.009 µM | – | – | – | – | – |
| O=c1c2[nH]c3ccc(Cl)cc3c2ccn1CCc1ccccc1 [Compound 7a, 6-chloro-2-phenethyl-2,9-dihydro-1H-pyrido[3,4-b]indol-1-one] | 0.053 ± 0.005 µM | 90% | – | – | – | – | 0.054 µM | 0.055 ± 0.005 µM | – | – | 0.057 ± 0.005 µM | – | – | – | 0.051 ± 0.005 µM | – | – | – | – | – |
| CO/C=C/c1c(C(=O)NCc2nc3ccccc3[nH]2)[nH]c2ccc(Cl)cc12 [Compound 6f, (E)-N-((1H-benzo[d]imidazol-2-yl)methyl)-5-chloro-3–(2-methoxyvinyl)-1H-indole-2-carboxamide] | 0.04 ± 0.004 µM | 89% | – | – | – | – | 0.041 µM | 0.042 ± 0.004 µM | – | – | 0.042 ± 0.004 µM | – | – | 0.093 ± 0.006 µM | 0.038 ± 0.004 µM | – | – | – | – | – |
| CN[C@@H]1C[C@H]2O[C@@](C)([C@@H]1OC)n1c3ccccc3c3c4c(c5c6ccccc6n2c5c31)C(=O)NC4 [Staurosporine, reference compound] | – | – | 503.2 ± 4.0 pg/mL | 0.98 ng/mL | 5 | – | – | – | 1.75 ng/mL | 21 | – | 276 pg/mL and 276.20 pg/mL | – | – | – | – | – | 7.6 | – | – |
| C#Cc1cccc(Nc2ncnc3cc(OCCOC)c(OCCOC)cc23)c1 [Erlotinib, reference compound] | 0.03 ± 0.003 µM | – | – | – | – | – | 0.033 µM | 0.03 ± 0.003 µM | – | – | 0.04 ± 0.003 µM | – | – | – | 0.03 ± 0.003 µM | – | – | – | – | – |
| CO/C=C/c1c(C(=O)NCc2ccccc2)[nH]c2ccc(Cl)cc12 [Compound 6c, (E)-N-benzyl-5-chloro-3-(2-methoxyvinyl)-1H-indole-2-carboxamide] | 0.067 ± 0.006 µM | 85% | – | – | – | – | 0.066 µM | 0.064 ± 0.006 µM | – | – | 0.069 ± 0.006 µM | – | – | – | 0.062 ± 0.006 µM | – | – | – | – | – |
| CO/C=C/c1c(C(=O)NCCc2ccc(N3CCOCC3)cc2)[nH]c2ccc(Cl)cc12 [Compound 5g, (E)-5-chloro-3-(2-methoxyvinyl)-N-(4-morpholinophenethyl)-1H-indole-2-carboxamide] | 0.03 ± 0.003 µM | 89% | 542.5 ± 5.0 pg/mL | 0.84 ng/mL | 6 | 0.0119 ± 0.003 µM | 0.031 µM | 0.032 ± 0.003 µM | 1.97 ng/mL | 23 | 0.032 ± 0.003 µM | 299.40 pg/mL | 36 | 0.074 ± 0.005 µM | 0.03 ± 0.003 µM | – | – | 8.3 | approximately 8 | 299 pg/mL |
| O=c1c2[nH]c3ccc(Cl)cc3c2ccn1CCc1ccc(N2CCCCC2)cc1 [Compound 7b, 6-chloro-2–(4-(piperidin-1-yl)phenethyl)-2,9-dihydro-1H-pyrido[3,4-b]indol-1-one] | 0.057 ± 0.006 µM | 89% | – | – | – | – | 0.057 µM | 0.057 ± 0.006 µM | – | – | 0.059 ± 0.006 µM | – | – | – | 0.055 ± 0.005 µM | – | – | – | – | – |
| CO/C=C/c1c(C(=O)NCCc2ccc(N3CCCC3)cc2)[nH]c2ccc(Cl)cc12 [Compound 5e, (E)-5-chloro-3-(2-methoxyvinyl)-N-(4-(pyrrolidin-1-yl)phenethyl)-1H-indole-2-carboxamide] | 0.07 ± 0.007 µM | 90% | – | – | – | – | 0.07 µM | 0.071 ± 0.007 µM | – | – | 0.073 ± 0.007 µM | – | – | – | 0.067 ± 0.007 µM | – | – | – | – | – |
| CO/C=C/c1c(C(=O)N2CCC(Cc3ccccc3)CC2)[nH]c2ccc(Cl)cc12 [Compound 6e, (E)-(4-benzylpiperidin-1-yl)(5-chloro-3–(2-methoxyvinyl)-1H-indol-2-yl) methanone] | 0.045 ± 0.005 µM | 91% | – | – | – | – | 0.045 µM | 0.045 ± 0.005 µM | – | – | 0.047 ± 0.005 µM | – | – | 0.098 ± 0.007 µM | 0.043 ± 0.004 µM | – | – | – | – | – |
| CO/C=C/c1c(C(=O)NC2c3ccccc3-c3ccccc32)[nH]c2ccc(Cl)cc12 [Compound 6b, (E)-5-chloro-N-(9H-fluoren-9-yl)-3-(2-methoxyvinyl)-1H-indole-2-carboxamide] | 0.102 ± 0.01 µM | 87% | – | – | – | – | 0.102 µM | 0.104 ± 0.01 µM | – | – | 0.105 ± 0.01 µM | – | – | – | 0.097 ± 0.01 µM | – | – | – | – | – |
